Measurements gathered from unrelated publications.
Protocols differ between the studies behind these lines.
CDK4: Cyclin-dependent kinase 4 (CDK4, Homo sapiens, UniProt P11802)
CDK4 with cyclin D3: Cyclin-dependent kinase 4, with cyclin D3 (CDK4, Homo sapiens, UniProt P11802)
CDK4 with cyclin D1: Cyclin-dependent kinase 4, with cyclin D1 (CDK4, Homo sapiens, UniProt P11802)

SMILES | target | observed | action | method | tested at | measurement | result
CCOC(=O)[C@H]1Cc2c(cc([N+](=O)[O-])cc2[N+](=O)[O-])[C@@H](O)[C@@]12C(=O)Nc1ccc(Br)cc12 | CDK4 | cell-free assay | inhibitor | TR-FRET | 1 µM | inhibition | 76.3%
Cn1cncc1[C@@](O)(COc1ccc(C#N)cc1-c1ccc(OC(F)(F)F)cc1)c1ccc(C#N)cc1 | CDK4 with cyclin D3 | cell-free assay | – | competition with immobilised ligand | 1 µM | remaining binding | 92%
O=c1[nH]c2ccccc2n1C1CCN(Cc2ccc(-c3[nH]c4cc5ncnc5cc4nc3-c3ccccc3)cc2)CC1 | CDK4 with cyclin D1 | cell-free assay | – | – | 0.5 µM | remaining signal | 108%
Nc1ncc(-c2nc(N3CCOCC3)nc(N3CCOCC3)n2)c(C(F)F)n1 | CDK4 with cyclin D1 | binding | – | competition with immobilised ligand | 10 µM | remaining binding | 100%
CCOC(=O)[C@H]1Cc2c(cc([N+](=O)[O-])cc2[N+](=O)[O-])[C@@H](O)[C@@]12C(=O)Nc1c(F)cccc12 | CDK4 | cell-free assay | inhibitor | TR-FRET | 1 µM | inhibition | 52.6%
Cc1nn(C)cc1-c1nc2c(N3CCN(Cc4ccc(Cl)cc4)CC3)c(Cl)cnc2[nH]1 | CDK4 with cyclin D1 | binding | – | competition with immobilised ligand | 1 µM | remaining binding | 76%
CC(C)(C)c1cc(C=C(C#N)C#N)cc(Br)c1O | CDK4 with cyclin D3 | enzyme activity | inhibitor | – | 0.5 µM | remaining activity | 96.5%
CCOC(=O)[C@H]1Cc2c(cc([N+](=O)[O-])cc2[N+](=O)[O-])[C@H](O)[C@]12C(=O)Nc1cc(Cl)ccc12 | CDK4 | cell-free assay | inhibitor | TR-FRET | 1 µM | inhibition | 38.6%
N#CC1(c2ccccn2)CCN(Cc2cc(C(=O)O)c(=O)n3ccccc23)CC1 | CDK4 | cell-free assay | – | competition with immobilised ligand | 1 µM | remaining binding | 94%
